Data: PMC8952960 (Nature chemistry, 2021)
Blank lines part the entries; values can stand above or below the molecule they belong to.

How the values were obtained:
[1] = target: Ku70/Ku80 heterodimer (Homo sapiens, UniProt P12956); assay: Ku70/Ku80 heterodimerization assay; type: biochemical; conditions: pre-treatment of recombinantly expressed Ku70
[2] = target: preformed Ku70-Ku80 complex (Homo sapiens, UniProt P12956); assay: treatment of preformed Ku70-Ku80 complex; type: biochemical; conditions: 1 h, 23 °C
Sequence of preformed Ku70-Ku80 complex (P12956 whole entry, one chain of several): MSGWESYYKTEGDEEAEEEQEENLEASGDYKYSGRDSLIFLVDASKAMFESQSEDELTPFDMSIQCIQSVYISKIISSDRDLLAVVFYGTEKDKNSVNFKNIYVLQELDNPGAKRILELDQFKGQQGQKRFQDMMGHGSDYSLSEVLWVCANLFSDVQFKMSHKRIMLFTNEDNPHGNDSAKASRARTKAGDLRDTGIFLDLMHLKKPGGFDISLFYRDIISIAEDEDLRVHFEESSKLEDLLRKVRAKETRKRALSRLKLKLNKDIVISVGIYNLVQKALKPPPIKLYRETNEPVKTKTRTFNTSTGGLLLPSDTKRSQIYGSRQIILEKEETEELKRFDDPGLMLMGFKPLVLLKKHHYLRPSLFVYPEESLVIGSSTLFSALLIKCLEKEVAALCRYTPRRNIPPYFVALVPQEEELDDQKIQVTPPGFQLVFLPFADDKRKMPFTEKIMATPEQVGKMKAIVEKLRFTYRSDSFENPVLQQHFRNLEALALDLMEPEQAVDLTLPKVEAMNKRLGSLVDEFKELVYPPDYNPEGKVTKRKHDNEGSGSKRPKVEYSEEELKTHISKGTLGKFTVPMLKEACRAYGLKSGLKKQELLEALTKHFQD
Method in brief: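 Lysates of HEK293T cells co-expressing WT Ku80 with WT or K351R Ku70 were first anti-Flag co-immunoprecipitated (1 h, 4 °C). The captured complex was then exposed to test compound or DMSO at the stated concentrations (1 h, 23 °C), washed, and analysed by Western blot. Blots represent four independent experiments.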

[3] = target: K351R mutant of Ku70 with Ku80 (Homo sapiens, UniProt P12956, K351R); assay: Ku70/Ku80 heterodimerization assay, K351R mutant of Ku70; type: biochemical
Sequence of K351R mutant of Ku70 with Ku80 (P12956 whole entry K351R): as the sequence (P12956 whole entry, one chain of several) above, with K351R counted along it
Method in brief: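 FLAG-Ku70 (WT or K351R) HEK293T lysates were sonicated in 1% NP-40 buffer with protease inhibitors and normalised to 1.0 mg·mL⁻¹. They were treated with test compound or DMSO (1 h, 23 °C), then mixed with WT Ku80 lysate (1.0 mg·mL⁻¹, 1 h, 23 °C). Anti-FLAG co-IP (1 h, 4 °C) and four washes in 0.2% NP-40 buffer followed, with anti-HA immunoblot read-out.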

[4] = target: K351 of XRCC6 (Ku70) (Homo sapiens, UniProt P12956); assay: competitive isoTOP-ABPP, XRCC6; type: binding
Sequence of K351 of XRCC6 (Ku70) (P12956 whole entry): as the sequence (P12956 whole entry, one chain of several) above
Method in brief: (§1)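 Human cancer cell (MDA-MB-231, Ramos) soluble or membrane fractions at 1.8 mg·mL⁻¹, or live cells, were exposed to test compound or DMSO. Proteomes were then labelled with lysine probe 1 (100 µM, 1 h, 23 °C). Compound samples were clicked to light and DMSO samples to heavy TEV-biotin tags, then streptavidin-enriched, trypsinised, TEV-released and analysed by MS. R was taken as the median peptide ratio per lysine.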

[5] = target: T1, K53 of GSTT2B (Homo sapiens, UniProt P0CG30); assay: competitive isoTOP-ABPP; type: binding
T1 sequence (P0CG30 1-244): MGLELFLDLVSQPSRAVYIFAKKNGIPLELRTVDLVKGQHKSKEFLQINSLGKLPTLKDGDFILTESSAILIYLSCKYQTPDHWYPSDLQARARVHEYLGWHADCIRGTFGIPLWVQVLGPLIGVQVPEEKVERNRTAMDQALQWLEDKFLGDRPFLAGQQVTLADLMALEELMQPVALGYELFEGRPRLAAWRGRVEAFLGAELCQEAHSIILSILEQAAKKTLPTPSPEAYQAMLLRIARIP
Method in brief: as §1

[6] = target: T2, WT-CPOX (K404) (Homo sapiens, UniProt P36551); type: binding; conditions: compounds 50 µM, 1 h; gel-ABPP
T2 sequence (P36551 111-454): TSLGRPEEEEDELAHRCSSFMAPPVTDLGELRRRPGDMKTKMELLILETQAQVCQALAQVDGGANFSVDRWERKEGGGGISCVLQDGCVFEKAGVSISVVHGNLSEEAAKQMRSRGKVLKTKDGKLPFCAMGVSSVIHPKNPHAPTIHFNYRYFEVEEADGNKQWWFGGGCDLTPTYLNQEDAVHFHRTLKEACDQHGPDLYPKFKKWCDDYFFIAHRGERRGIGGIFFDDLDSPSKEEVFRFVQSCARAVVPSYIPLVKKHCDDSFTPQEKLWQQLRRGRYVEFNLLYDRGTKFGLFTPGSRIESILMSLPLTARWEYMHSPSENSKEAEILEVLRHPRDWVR

[7] = target: T3, K404 of CPOX (Homo sapiens, UniProt P36551); assay: competitive isoTOP-ABPP with probe P1, CPOX lysines; type: binding; conditions: R ≥ 4 defines liganded
T3 sequence (P36551 111-454): T2 sequence (P36551 111-454)
Method in brief: as §1

Sequence of Ku70/Ku80 heterodimer (P12956 whole entry, one chain of several): as the sequence (P12956 whole entry, one chain of several) above

SMILES: O=c1[nH]c2ccccc2c(=O)o1 [Compound 11e]
blockade of Ku70 co-immunoprecipitation with Ku80 [1]: blocked co-immunoprecipitation with Ku80 in a concentration-dependent manner | effect on preformed Ku70-Ku80 complex [2]: does not block | blockade of co-immunoprecipitation of K351R mutant of Ku70 with Ku80 [3]: Neither 11e nor 33e blocked | liganding of K351 of XRCC6 [4]: liganded

SMILES: O=C(ON1C(=O)c2ccccc2C1=O)c1cc(C(F)(F)F)cc(C(F)(F)F)c1 [Compound 12a]
engagement of K53 of GSTT2B by chemical proteomics [5]: engaged

blockade of P4 labelling of WT-CPOX [6]: partially blocked | R value (DMSO/compound) for K404 of CPOX [7]: 3.3
SMILES: O=Cc1c(O)cc(O)cc1O [Compound 28p]
